According to ChEMBL document CHEMBL1136815, “Synthesis and in vitro evaluation of novel small molecule inhibitors of bacterial arylamine N-acetyltransferases (NATs)” (Bioorg Med Chem Lett, 2003):

Assay: In vitro inhibition of recombinant Mycobacterium smegmatis Arylamine N-Acetyltransferase (MSNAT) -catalyzed acetylation of isoniazid (INH); not active; call rule not given here
Parameters: species or system Mycolicibacterium smegmatis
In short: (§1)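 Pure recombinant M. smegmatis NAT acetylating isoniazid with acetyl CoA as donor. Acetyl CoA hydrolysis rate followed with 5,5'-dithio-bis(2-nitrobenzoic acid), reading the thio-2-nitrobenzoic acid product spectrophotometrically at 412 nm. Half-maximal inhibitory concentration (IC50) taken from this rate.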

With O=C1CN(Cc2ccc3ccccc3c2)S(=O)(=O)c2ccccc21 the IC50 was “Not Active”.
For O=C1CSC(=O)N1 [THIAZOLIDINEDIONE], the IC50 was “Not Active”.

Assay: In vitro inhibition of recombinant Mycobacterium smegmatis N-Acetyltransferase (MSNAT) -catalyzed acetylation of isoniazid (INH).
Parameters: species or system Mycolicibacterium smegmatis
In short: as §1

Work on O=C1NC(=O)/C(=C2\CN(Cc3ccc4ccccc4c3)S(=O)(=O)c3ccccc32)S1 yielded an IC50 of 78 µM.

Assay: Inhibition constant of Mycobacterium smegmatis N-Acetyltransferase (MSNAT) -catalyzed acetylation with respect to isoniazid.
Parameters: species or system Mycolicibacterium smegmatis

O=C1NC(=O)/C(=C2\CN(Cc3ccc4ccccc4c3)S(=O)(=O)c3ccccc32)S1 showed a Ki of 70 µM.

Assay: In vitro inhibition of recombinant Mycobacterium smegmatis Arylamine N-Acetyltransferase (MSNAT) -catalyzed acetylation of isoniazid (INH)
Parameters: species or system Mycolicibacterium smegmatis
In short: as §1

O=C1NC(=O)/C(=C2\CN(Cc3ccc(/C=C/c4ccccc4)cc3)S(=O)(=O)c3ccccc32)S1 and O=C1NC(=O)/C(=C2\CN(Cc3ccc(-c4ccccc4)cc3)S(=O)(=O)c3ccccc32)S1 are within 1.5-fold of each other in IC50: 29 µM for the first, 20 µM for the second.

O=C1NC(=O)/C(=C2\CN(Cc3ccccn3)S(=O)(=O)c3ccccc32)S1 and O=C1NC(=O)/C(=C2\CN(Cc3ccccc3)S(=O)(=O)c3ccccc32)S1 cannot be ordered by IC50: > 100 µM for the first, > 100 µM for the second.

C=C(C)CCN1C/C(=C2/SC(=O)NC2=O)c2ccccc2S1(=O)=O and CN1C/C(=C2/SC(=O)NC2=O)c2ccccc2S1(=O)=O cannot be ordered by IC50: > 100 µM for the first, > 100 µM for the second.

Going from CCCCCCCCN1C/C(=C2/SC(=O)NC2=O)c2ccccc2S1(=O)=O to CCCCCCCCCCN1C/C(=C2/SC(=O)NC2=O)c2ccccc2S1(=O)=O, the IC50 falls from 61 µM to 22 µM (2.8-fold). The second is the more potent here.

O=C1NC(=O)/C(=C2\CNS(=O)(=O)c3ccccc32)S1 and O=C1NC(=O)/C(=C2\CN(CC3CC3)S(=O)(=O)c3ccccc32)S1 cannot be ordered by IC50: > 100 µM for the first, > 100 µM for the second.

First: CCC(CC)CN1C/C(=C2/SC(=O)NC2=O)c2ccccc2S1(=O)=O
Second: O=C1NC(=O)/C(=C2\CN(Cc3ccc(Cl)s3)S(=O)(=O)c3ccccc32)S1
The IC50 of the first is 2.8-fold higher: 92 µM for the first, 33 µM for the second. The second is the more potent here.

First: O=C1NC(=O)/C(=C2\CN(CCC3CCCCC3)S(=O)(=O)c3ccccc32)S1
Second: O=C1NC(=O)/C(=C2\CN(CC3CCCCC3)S(=O)(=O)c3ccccc32)S1
The IC50 of the first is 2.5-fold lower: 82 µM for the first, 205 µM for the second.

Going from O=C1NC(=O)/C(=C2\CN(Cc3ccc(Br)cc3)S(=O)(=O)c3ccccc32)S1 to O=C1NC(=O)/C(=C2\CN(CCOc3ccccc3)S(=O)(=O)c3ccccc32)S1, the IC50 rises from 65 µM to > 100 µM. The first is the more potent here.

In order of falling Ki:
1. CCCCCCCCN1C/C(=C2/SC(=O)NC2=O)c2ccccc2S1(=O)=O  43 µM
2. O=C1NC(=O)/C(=C2\CN(Cc3ccc(Cl)s3)S(=O)(=O)c3ccccc32)S1  26.7 µM
3. CCCCCCCCCCN1C/C(=C2/SC(=O)NC2=O)c2ccccc2S1(=O)=O  14.7 µM
4. O=C1NC(=O)/C(=C2\CN(Cc3ccc(-c4ccccc4)cc3)S(=O)(=O)c3ccccc32)S1  14.4 µM
5. O=C1NC(=O)/C(=C2\CN(Cc3ccc(/C=C/c4ccccc4)cc3)S(=O)(=O)c3ccccc32)S1  14 µM
